Activity calls are given as the source filed them. The rule behind the calls is not given here.
How the values were obtained:
VSMC = test: Antiproliferative activity against serum-stimulated primary rat aortic VSMC at 30 uM after 30 mins by resazurin conversion assay; assay type: functional, tissue-based; settings: Aorta
Summary of the method: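 Primary rat aortic VSMC were serum-starved 24 h, pretreated 30 min with 30 μM sample or 0.1% DMSO vehicle, and stimulated 48 h with 10% calf serum. Resazurin (10 μg/mL, 2 h) conversion was read as fluorescence at ex 535/em 580 nm and expressed as fold over unstimulated vehicle cells. Mean ± SD, n = 3, ANOVA/Tukey.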

A10 = test: Antiproliferative activity against rat A10; assay type: functional, cell-based
[1] = Cytotoxicity against primary rat aortic VSMC as cell viability at 30 uM by trypan blue exclusion assay (reference value: 98+/-2%); assay type: cell-based; settings: primary rat aortic vascular smooth muscle cells (VSMC), read-out: Activity
[2] = Antiproliferative activity against serum-stimulated primary rat aortic VSMC after 30 mins by resazurin conversion assay; assay type: functional, tissue-based; settings: Aorta
Summary of the method: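 Sprague–Dawley rat thoracic aorta VSMC were seeded at 1 × 10^4 cells/well, serum-starved 24 h, pretreated 30 min with sample or vehicle (final DMSO 0.1%), then stimulated 48 h with 10% calf serum. They were then washed and given 10 μg/mL resazurin for 2 h, with fluorescence read at ex 535/em 580 nm. Signals were normalized to unstimulated vehicle cells. IC50 was obtained by nonlinear regression; mean ± SD from ≥3 independent experiments.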

[3] = Antiproliferative activity in primary rat aortic VSMC assessed as inhibition of serum-induced DNA synthesis pretreated 30 mins prior serum addition measured after 20 hrs by BrdU incorporation assay; settings: Aorta

Compound | Activity (VSMC) | further results
CC(C)=CCOc1c2ccoc2cc2oc(=O)ccc12 | inactive | 
C/C=C(/C)C(=O)O[C@H](COc1c2ccoc2cc2oc(=O)ccc12)C(C)(C)O | inactive | 
COc1ccc2ccc(=O)oc2c1CC=C(C)C [OSTHOLE] | inactive | IC50 (A10): 13.6 µM
CC(C)(O)[C@H](O)COc1c2ccoc2cc2oc(=O)ccc12 | inactive | 
CC1(C)O[C@H]1COc1c2ccoc2cc2oc(=O)ccc12 | inactive | 
CC(C)=CCOc1c2occc2cc2ccc(=O)oc12 | inactive | 
CC(C)=CCC/C(C)=C/Cc1cc2ccc(=O)oc2cc1O [OSTRUTHIN] | Active | viability at 30 µM [1]: 92%; IC50 [2]: 11 µM; IC50 [3]: 17 µM

From ChEMBL document CHEMBL1811772, “Identification of ostruthin from Peucedanum ostruthium rhizomes as an inhibitor of vascular smooth muscle cell proliferation” (J Nat Prod, 2011)
